Source: ChEMBL document CHEMBL3351244, “Structure based design of novel 6,5 heterobicyclic mitogen-activated protein kinase kinase (MEK) inhibitors leading to the discovery of imidazo[1,5-a] pyrazine G-479” (Bioorg Med Chem Lett, 2014)
Converted amounts (≈) assume the structure as drawn.

Key:
[1] = Antiproliferative activity against human HCT116 cells assessed as inhibition of cell proliferation after 72 hrs; type: functional, cell-based; conditions: HCT-116, 72 h
In short: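 Cell proliferation measured after 72 h exposure in HCT116 and A375 cells; IC₅₀ reported.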

[2] = Lipophilicity, logD of the compound at pH 7.4; type: physicochemical; conditions: buffer
Cytochrome P450 2C9 = Cytochrome P450 2C9 (Homo sapiens, UniProt P11712); test: Inhibition of CYP2C9 (unknown origin); type: ADME
Cytochrome P450 2C9, sequence (P11712 whole entry): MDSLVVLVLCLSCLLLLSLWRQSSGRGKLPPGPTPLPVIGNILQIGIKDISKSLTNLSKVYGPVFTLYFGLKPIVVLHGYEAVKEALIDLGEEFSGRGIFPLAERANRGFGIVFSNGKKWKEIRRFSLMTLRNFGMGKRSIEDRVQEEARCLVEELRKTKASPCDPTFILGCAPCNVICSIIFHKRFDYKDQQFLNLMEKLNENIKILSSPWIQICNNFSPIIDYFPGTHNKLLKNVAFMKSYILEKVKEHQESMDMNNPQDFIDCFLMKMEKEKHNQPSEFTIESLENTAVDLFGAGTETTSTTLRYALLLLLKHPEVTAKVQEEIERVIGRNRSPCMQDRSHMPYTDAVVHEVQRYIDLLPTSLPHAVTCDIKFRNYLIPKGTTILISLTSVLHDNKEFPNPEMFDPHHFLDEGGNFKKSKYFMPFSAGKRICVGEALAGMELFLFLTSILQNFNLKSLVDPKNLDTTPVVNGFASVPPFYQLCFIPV

Cytochrome P450 2C19 = Cytochrome P450 2C19 (Homo sapiens, UniProt P33261); test: Inhibition of CYP2C19 (unknown origin); type: ADME
Cytochrome P450 2C19, sequence (P33261 whole entry): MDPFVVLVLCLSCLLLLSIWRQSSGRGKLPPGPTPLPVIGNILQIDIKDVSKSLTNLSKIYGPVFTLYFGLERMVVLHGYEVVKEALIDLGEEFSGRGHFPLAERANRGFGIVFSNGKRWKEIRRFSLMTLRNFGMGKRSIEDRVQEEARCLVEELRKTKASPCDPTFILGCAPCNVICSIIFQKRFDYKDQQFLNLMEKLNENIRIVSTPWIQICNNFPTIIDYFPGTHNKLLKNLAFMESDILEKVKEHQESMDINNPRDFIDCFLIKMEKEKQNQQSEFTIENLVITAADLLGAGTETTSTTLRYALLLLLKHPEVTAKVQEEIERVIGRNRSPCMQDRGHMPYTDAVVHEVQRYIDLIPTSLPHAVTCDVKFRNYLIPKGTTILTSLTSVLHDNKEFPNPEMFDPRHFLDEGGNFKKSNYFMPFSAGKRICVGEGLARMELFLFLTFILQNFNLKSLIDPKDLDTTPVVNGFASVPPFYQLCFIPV

Cytochrome P450 3A4 [3] = biological target: T1, Cytochrome P450 3A4 (Homo sapiens, UniProt P08684); test: Inhibition of CYP3A4 (unknown origin) using midazolam substrate; type: ADME
T1 sequence (P08684 whole entry): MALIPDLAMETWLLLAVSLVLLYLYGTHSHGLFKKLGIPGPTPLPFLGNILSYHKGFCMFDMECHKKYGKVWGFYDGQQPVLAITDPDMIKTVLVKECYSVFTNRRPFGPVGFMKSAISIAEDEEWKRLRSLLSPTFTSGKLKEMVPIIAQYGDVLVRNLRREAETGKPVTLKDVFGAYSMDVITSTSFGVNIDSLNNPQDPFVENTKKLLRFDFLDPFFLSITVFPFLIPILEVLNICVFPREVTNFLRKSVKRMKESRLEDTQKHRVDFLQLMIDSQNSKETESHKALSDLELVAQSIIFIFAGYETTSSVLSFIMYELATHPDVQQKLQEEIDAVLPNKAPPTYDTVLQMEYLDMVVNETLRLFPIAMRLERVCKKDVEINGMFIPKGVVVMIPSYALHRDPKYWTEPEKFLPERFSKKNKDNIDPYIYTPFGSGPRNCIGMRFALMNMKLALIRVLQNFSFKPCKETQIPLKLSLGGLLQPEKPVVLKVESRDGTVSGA

Cytochrome P450 3A4 [4] = biological target: T1, Cytochrome P450 3A4; test: Inhibition of CYP3A4 (unknown origin) using testosterone substrate; type: ADME
Cytochrome P450 2D6 = Cytochrome P450 2D6 (Homo sapiens, UniProt P10635); test: Inhibition of CYP2D6 (unknown origin); type: ADME
Cytochrome P450 2D6, sequence (P10635 whole entry): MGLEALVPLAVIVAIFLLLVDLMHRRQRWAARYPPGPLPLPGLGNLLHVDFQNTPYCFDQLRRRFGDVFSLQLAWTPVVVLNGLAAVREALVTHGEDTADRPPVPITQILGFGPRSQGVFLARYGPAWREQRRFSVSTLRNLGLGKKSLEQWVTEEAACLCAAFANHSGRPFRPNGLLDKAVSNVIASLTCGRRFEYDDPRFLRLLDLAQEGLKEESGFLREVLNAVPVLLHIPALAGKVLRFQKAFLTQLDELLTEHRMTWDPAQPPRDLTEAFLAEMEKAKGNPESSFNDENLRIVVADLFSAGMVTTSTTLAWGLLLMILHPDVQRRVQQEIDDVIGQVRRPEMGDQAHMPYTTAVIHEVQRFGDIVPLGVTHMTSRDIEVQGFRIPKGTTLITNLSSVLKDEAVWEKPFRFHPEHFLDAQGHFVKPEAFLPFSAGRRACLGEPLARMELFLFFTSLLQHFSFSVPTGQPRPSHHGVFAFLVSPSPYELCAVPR

Cytochrome P450 1A2 = biological target: T2, Cytochrome P450 1A2 (Homo sapiens, UniProt P05177); test: Inhibition of CYP1A2 (unknown origin); type: ADME
T2 sequence (P05177 whole entry): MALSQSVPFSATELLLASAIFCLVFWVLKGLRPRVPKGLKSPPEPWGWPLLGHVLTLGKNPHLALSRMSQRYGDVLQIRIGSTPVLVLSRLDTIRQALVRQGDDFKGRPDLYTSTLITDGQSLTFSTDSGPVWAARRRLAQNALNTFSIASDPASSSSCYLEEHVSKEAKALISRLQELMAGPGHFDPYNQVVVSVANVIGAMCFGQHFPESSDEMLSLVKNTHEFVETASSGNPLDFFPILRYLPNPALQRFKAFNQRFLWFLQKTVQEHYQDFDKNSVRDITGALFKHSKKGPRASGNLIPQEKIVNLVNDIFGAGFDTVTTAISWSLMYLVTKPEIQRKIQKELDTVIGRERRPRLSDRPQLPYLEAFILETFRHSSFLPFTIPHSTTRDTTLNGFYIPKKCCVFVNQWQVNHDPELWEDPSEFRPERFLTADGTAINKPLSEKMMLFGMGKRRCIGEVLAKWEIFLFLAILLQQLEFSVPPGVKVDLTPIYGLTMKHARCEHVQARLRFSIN

[5] = biological target: Dual specificity mitogen-activated protein kinase kinase 1 (Homo sapiens, UniProt Q02750); test: Inhibition of MEK1 (unknown origin) by HTRF assay
Dual specificity mitogen-activated protein kinase kinase 1, sequence (Q02750 whole entry): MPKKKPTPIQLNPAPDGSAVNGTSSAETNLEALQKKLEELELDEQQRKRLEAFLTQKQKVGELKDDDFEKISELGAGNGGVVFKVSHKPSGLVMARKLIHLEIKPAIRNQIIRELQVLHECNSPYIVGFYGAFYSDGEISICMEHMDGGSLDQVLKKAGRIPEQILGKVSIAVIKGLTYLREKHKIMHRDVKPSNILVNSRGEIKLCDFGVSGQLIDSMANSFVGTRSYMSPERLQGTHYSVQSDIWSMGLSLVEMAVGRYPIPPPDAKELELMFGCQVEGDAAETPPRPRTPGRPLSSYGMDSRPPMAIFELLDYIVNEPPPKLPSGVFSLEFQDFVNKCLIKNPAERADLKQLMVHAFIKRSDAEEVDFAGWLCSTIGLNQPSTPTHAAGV

A-375 = test: cells; conditions: Homo sapiens, A-375, 72 h
[6] = Total clearance in rat at 1 mg/kg, iv or 5 mg/kg, po; type: ADME, organism-based; conditions: in vivo
[7] = Half life in rat at 1 mg/kg, iv or 5 mg/kg, po; type: ADME, organism-based; conditions: in vivo
Rattus norvegicus [8] = test: Dose normalized AUC in rat at 5 mg/kg, po; type: ADME, organism-based; design: dose 5 mg/kg, route oral; conditions: in vivo
Rattus norvegicus [9] = test: Free clearance in rat at 1 mg/kg, iv or 5 mg/kg, po; type: ADME, organism-based; conditions: in vivo
[10] = Protein binding in rat plasma; type: ADME, cell-free; conditions: read-out: PPB (converted)
[11] = Hepatic clearance in human liver microsomes; type: ADME
In short: (§1)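 Compounds incubated with liver microsomes from human, rat, mouse, dog and cynomolgus monkey to assess comparative metabolic stability; clearance expressed in mL/min/kg, with stable/moderate/labile designations assigned by set ranges.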

[12] = Hepatic clearance in rat liver microsomes; type: ADME; in short: as §1
[13] = Hepatic clearance in mouse liver microsomes; type: ADME; in short: as §1
[14] = Hepatic clearance in dog liver microsomes; type: ADME, Canis lupus familiaris; in short: as §1
[15] = Hepatic clearance in cynomolgus monkey liver microsomes; type: ADME, Macaca fascicularis; in short: as §1
[16] = Volume of distribution at steady state in rat at 1 mg/kg, iv or 5 mg/kg, po; type: ADME, organism-based; conditions: in vivo, read-out: Vdss
[17] = Oral bioavailability in rat at 5 mg/kg; type: ADME, organism-based; conditions: in vivo
[18] = AUC in rat at 1 mg/kg, iv or 5 mg/kg, po; type: ADME, organism-based; conditions: plasma
[19] = biological target: Voltage-gated inwardly rectifying potassium channel KCNH2 (Homo sapiens, UniProt Q12809); test: Inhibition of human ERG by patch clamp assay
Voltage-gated inwardly rectifying potassium channel KCNH2, sequence (Q12809 whole entry): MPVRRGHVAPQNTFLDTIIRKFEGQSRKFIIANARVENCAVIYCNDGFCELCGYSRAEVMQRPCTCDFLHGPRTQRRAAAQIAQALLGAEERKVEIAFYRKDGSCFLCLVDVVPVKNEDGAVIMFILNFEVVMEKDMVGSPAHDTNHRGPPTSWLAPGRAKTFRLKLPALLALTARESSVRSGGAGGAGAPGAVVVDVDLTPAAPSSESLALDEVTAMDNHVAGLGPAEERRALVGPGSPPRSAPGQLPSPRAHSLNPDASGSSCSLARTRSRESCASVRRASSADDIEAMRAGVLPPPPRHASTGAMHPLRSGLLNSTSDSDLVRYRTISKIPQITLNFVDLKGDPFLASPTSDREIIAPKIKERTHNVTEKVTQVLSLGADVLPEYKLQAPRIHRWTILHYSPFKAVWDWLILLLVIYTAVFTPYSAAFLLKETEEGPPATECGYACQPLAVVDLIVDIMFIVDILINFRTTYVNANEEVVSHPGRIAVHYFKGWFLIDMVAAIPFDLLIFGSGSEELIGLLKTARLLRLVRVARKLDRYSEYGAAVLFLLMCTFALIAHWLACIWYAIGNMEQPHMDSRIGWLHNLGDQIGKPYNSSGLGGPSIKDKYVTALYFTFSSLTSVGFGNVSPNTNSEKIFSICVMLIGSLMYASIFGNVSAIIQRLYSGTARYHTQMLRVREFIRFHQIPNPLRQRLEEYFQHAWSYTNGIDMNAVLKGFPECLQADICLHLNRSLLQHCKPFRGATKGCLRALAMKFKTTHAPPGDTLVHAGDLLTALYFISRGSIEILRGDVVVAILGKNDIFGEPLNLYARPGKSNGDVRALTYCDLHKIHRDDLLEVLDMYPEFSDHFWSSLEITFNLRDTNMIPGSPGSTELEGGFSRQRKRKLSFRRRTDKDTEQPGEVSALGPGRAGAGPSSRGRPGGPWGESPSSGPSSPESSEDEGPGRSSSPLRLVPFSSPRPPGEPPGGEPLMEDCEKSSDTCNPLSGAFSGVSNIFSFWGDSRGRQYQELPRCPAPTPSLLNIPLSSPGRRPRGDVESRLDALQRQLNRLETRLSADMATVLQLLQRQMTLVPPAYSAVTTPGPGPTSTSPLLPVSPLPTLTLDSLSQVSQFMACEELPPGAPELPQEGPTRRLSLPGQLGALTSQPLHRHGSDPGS

[20] = Thermodynamic solubility of the compound at pH 6.5; type: physicochemical; conditions: buffer, read-out: Therm_solubility
[21] = (§2) Permeability from apical to basolateral side in MDCK cells; type: ADME, cell-based, Canis lupus familiaris; conditions: dog, read-out: permeability
[22] = (§3) Permeability from basolateral to apical side in MDCK cells; type: ADME, cell-based, Canis lupus familiaris; conditions: dog, read-out: permeability
[23] = (§4) Efflux ratio in MDCK cells; type: ADME, cell-based, Canis lupus familiaris; conditions: dog
In short: (§5)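 Efflux ratio derived as B–A permeability divided by A–B permeability across MDCK cell monolayers. Apparent permeabilities were measured in both directions and expressed in 10^-6 cm/s.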

[24] = Protein binding in human plasma; type: ADME, cell-free; conditions: read-out: PPB (converted)
[25] = Protein binding in mouse plasma; type: ADME, cell-free; conditions: read-out: PPB (converted)
[26] = Dissociation constant, pKa of the compound by Sirius based assay; type: physicochemical
MDCK [27] = test: as §2; type: ADME, cell-based, Canis lupus familiaris; conditions: dog
MDCK [28] = test: as §3; type: ADME, cell-based, Canis lupus familiaris; conditions: dog
MDCK [29] = test: as §4; type: ADME, cell-based, Canis lupus familiaris; conditions: dog; in short: as §5
Plasma [30] = test: Stability in rat plasma at 5 mg/kg, po; type: ADME, organism-based; design: dose 5 mg/kg, route oral; conditions: in vivo
Plasma [31] = test: Drug metabolism rat plasma assessed as metabolite formation at 5 mg/kg, po; type: ADME, organism-based; design: dose 5 mg/kg, route oral; conditions: in vivo

Row | logD [2] | IC50 (Cytochrome P450 2C9) | IC50 (Cytochrome P450 2C19) | IC50 (Cytochrome P450 3A4 [3]) | IC50 (Cytochrome P450 3A4 [4]) | IC50 (Cytochrome P450 2D6) | IC50 (Cytochrome P450 1A2) | EC50 (A-375) | clearance [6] | AUC/dose (Rattus norvegicus [8]) | CL free (Rattus norvegicus [9]) | fraction unbound [10] | CLhep predicted [11] | CLhep predicted [12] | CLhep predicted [13] | bioavailability [17] | solubility thermodynamic [20] | fraction unbound [24] | fraction unbound [25] | Structure (SMILES) | EC50 [1] | other results
1 | – | 1200 nM | – | – | – | – | – | – | 3.3 mL/min/kg | 41 µM·h | 55 mL/min/kg | 0.03 | – | – | – | – | – | – | – | O=C(NOCCO)c1cc(F)c2cncn2c1Nc1ccc(I)cc1F | 140 nM | half-life [7]: 3.6 h
2 | 2.1 | 7300 nM | 16000 nM | > 10000 nM | > 10000 nM | > 10000 nM | > 10000 nM | 2 nM | 14 mL/min/kg | 37 µM·h | 636 mL/min/kg | 0.022 | 15 mL/min/kg | 40 mL/min/kg | 75 mL/min/kg | 37% | 110 µg/mL (≈ 241 µM) | 0.015 | 0.049 | O=C(NOCCO)c1ccn2cncc2c1Nc1ccc(I)cc1F | 35 nM | CLhep predicted [14]: 23 mL/min/kg; CLhep predicted [15]: 38 mL/min/kg; half-life [7]: 0.9 h; Vd [16]: 0.46 L/kg; AUC [18]: 6 µM·h; IC50 [19]: 2100 nM; Papp A→B [21]: 20.4 ×10⁻⁶ cm/s; Papp B→A [22]: 14 ×10⁻⁶ cm/s; efflux ratio [23]: 0.7
3 | 2.1 | > 10000 nM | > 10000 nM | > 10000 nM | > 10000 nM | > 10000 nM | > 10000 nM | 4 nM | 13.2 mL/min/kg | 20 µM·h | 1320 mL/min/kg | 0.01 | 14 mL/min/kg | 38 mL/min/kg | 64 mL/min/kg | 100% | 41 µg/mL (≈ 89.9 µM) | 0.005 | 0.06 | O=C(NOCCO)c1ccc2cncn2c1Nc1ccc(I)cc1F [GDC-0623] | 51 nM | CLhep predicted [14]: 12 mL/min/kg; CLhep predicted [15]: 30 mL/min/kg; half-life [7]: 1.7 h; Vd [16]: 0.5 L/kg; IC50 [19]: 4400 nM; pKa [26]: 4.3; Papp A→B [21]: 6.2 ×10⁻⁶ cm/s; Papp B→A [22]: 16.5 ×10⁻⁶ cm/s; efflux ratio [23]: 2.6; Stability (Plasma [30]): 82%; Drug metabolism (Plasma [31]): metabolite_detected

The remaining lines, values behind:

Row | Structure (SMILES) | logD [2] | IC50 (Cytochrome P450 2C9) | IC50 (Cytochrome P450 2C19) | IC50 (Cytochrome P450 3A4 [3]) | IC50 (Cytochrome P450 3A4 [4]) | IC50 (Cytochrome P450 2D6) | IC50 (Cytochrome P450 1A2) | EC50 (A-375) | clearance [6] | AUC/dose (Rattus norvegicus [8]) | CL free (Rattus norvegicus [9]) | fraction unbound [10] | CLhep predicted [11] | CLhep predicted [12] | CLhep predicted [13] | bioavailability [17] | solubility thermodynamic [20] | fraction unbound [24] | fraction unbound [25] | EC50 [1] | other results
4 | O=C(NOCCO)c1ccc2cnsc2c1Nc1ccc(I)cc1F | 3.1 | 1300 nM | 1800 nM | 9000 nM | 9000 nM | > 10000 nM | > 10000 nM | – | – | – | – | – | – | – | – | – | – | – | – | 44 nM | –
5 | O=C(NOCCO)c1oc2ccncc2c1Nc1ccc(I)cc1F | 3.1 | > 10000 nM | > 10000 nM | > 10000 nM | > 10000 nM | > 10000 nM | > 10000 nM | 25 nM | – | – | – | – | – | – | – | – | – | – | – | 120 nM | IC50 [5]: 12 nM
6 | O=C(NOCCO)c1ncc2cncn2c1Nc1ccc(I)cc1F | 2.1 | – | – | – | – | – | – | 8 nM | 48 mL/min/kg | 1.48 µM·h | 600 mL/min/kg | 0.08 | 11 mL/min/kg | 41 mL/min/kg | 54 mL/min/kg | 38% | 150 µg/mL (≈ 328 µM) | 0.09 | 0.11 | 120 nM | IC50 [19]: 3300 nM; pKa [26]: 2.03; Papp A→B [21]: 19.7 ×10⁻⁶ cm/s; Papp B→A [22]: 14 ×10⁻⁶ cm/s; efflux ratio [23]: 0.7
7 | C[C@H](O)CONC(=O)c1ncc2cncn2c1Nc1ccc(I)cc1F | – | – | – | – | – | – | – | 5 nM | 44 mL/min/kg | 0.61 µM·h | 800 mL/min/kg | 0.055 | 10 mL/min/kg | 44 mL/min/kg | 56 mL/min/kg | 15% | 48 µg/mL (≈ 102 µM) | 0.1 | 0.09 | 52 nM | –
8 | C[C@H](CO)CONC(=O)c1ncc2cncn2c1Nc1ccc(I)cc1F | – | – | – | – | – | – | – | 7 nM | 12 mL/min/kg | 9.2 µM·h | 92 mL/min/kg | 0.13 | 8 mL/min/kg | 19 mL/min/kg | 29 mL/min/kg | 65% | 12 µg/mL (≈ 24.7 µM) | 0.14 | 0.13 | 107 nM | IC50 [19]: 14000 nM; permeability (MDCK [27]): 7.9 ×10⁻⁶ cm/s; permeability (MDCK [28]): 8.7 ×10⁻⁶ cm/s; Ratio (MDCK [29]): 1.3
